According to ChEMBL document CHEMBL3286225, “Novel carboline derivatives as potent antifungal lead compounds: design, synthesis, and biological evaluation” (ACS Med Chem Lett, 2014):
Values after ≈ are worked out from the molar mass of the structure shown. Active and inactive are the calls of the source. The rule behind the calls is not given here.

What was measured:
[1] = molecular target: T1, CYP2C9 (Homo sapiens, UniProt P11712); test: Inhibition of CYP2C9 in human liver microsomes assessed as tolbutamide conversion to 4-hydroxy tolbutamide at 2.5 uM preincubated for 10 mins followed by NADPH addition measured after 15 mins by LC-MS/MS analysis relative to control; assay type: ADME; settings: probe tolbutamide
[2] = molecular target: Cytochrome P450 2C19 (Homo sapiens, UniProt P33261); test: Inhibition of CYP2C19 in human liver microsomes assessed as S-mephenytoin conversion to 4'-hydroxy mephenytoin preincubated for 10 mins followed by NADPH addition measured after 15 mins by LC-MS/MS analysis; assay type: ADME
[3] = molecular target: T1, CYP2C9; test: Inhibition of CYP2C9 in human liver microsomes assessed as tolbutamide conversion to 4-hydroxy tolbutamide at 25 uM preincubated for 10 mins followed by NADPH addition measured after 15 mins by LC-MS/MS analysis relative to control; assay type: ADME; settings: probe tolbutamide
[4] = molecular target: T2, CYP2C19 (Homo sapiens, UniProt P33261); test: Inhibition of CYP2C19 in human liver microsomes assessed as S-mephenytoin conversion to 4'-hydroxy mephenytoin at 0.25 uM preincubated for 10 mins followed by NADPH addition measured after 15 mins by LC-MS/MS analysis relative to control; assay type: ADME; settings: probe S-mephenytoin
[5] = test system: Candida albicans; test: Antifungal activity against fluconazole-sensitive Candida albicans SC5314 assessed as change in eburicol composition at 8 ug/ml after 24 hrs by GC-MS analysis relative to control; assay type: functional
Outline: (§1)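 C. albicans SC5314 exposed to 8 μg/mL for 24 h, sterols analysed by GC-MS with cholesterol internal standard; each sterol expressed as % of total sterol fraction versus no-drug control; average of three independent experiments.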

[6] = test system: Candida albicans; test: Inhibition of biofilm formation of fluconazole-resistant Candida albicans 103 after 48 hrs by XTT assay; assay type: functional, organism-based
Outline: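 Biofilm formation by C. albicans SC5314 or 103 in presence of 2–64 μg/mL drug (fluconazole 64 μg/mL reference); quantified by XTT reduction as % of blank control; mean ± standard deviation of three independent experiments, ANOVA and Student t test.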

[7] = test system: Candida albicans; test: Antifungal activity against fluconazole-resistant Candida albicans 07109 after 24 hrs by serial dilution method; assay type: functional; settings: Candida albicans, 07109, 24 h
[8] = test system: Candida albicans; test: Antifungal activity against fluconazole-sensitive Candida albicans SC5314 assessed as thickening of middle sphere of cell wall at 8 ug/ml after 8 hrs by TEM analysis; assay type: functional, organism-based
Outline: (§2)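 Transmission electron microscopy of C. albicans SC5314 cells exposed to 8 μg/mL for 8 h. Untreated cells and cells given fluconazole 8 μg/mL for 8 h served as controls. Cell wall layers, cytoplasmic density and vacuole shape were compared by eye.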

[9] = test system: Candida albicans; test: Antifungal activity against fluconazole-resistant Candida albicans 100 after 24 hrs by serial dilution method; assay type: functional; settings: Candida albicans, 100, 24 h
[10] = test system: Candida parapsilosis; test: Antifungal activity against Candida parapsilosis ATCC 22019 after 24 hrs by serial dilution method; assay type: functional; settings: Lodderomyces parapsilosis, ATCC 22019, 24 h
[11] = test system: Candida albicans; test: Antifungal activity against fluconazole-resistant Candida albicans 07109 after 24 hrs by serial dilution method in presence of fluconazole; assay type: functional
Outline: (§3)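 Tested in combination with fluconazole against each fluconazole-resistant C. albicans strain. Interaction was scored by fractional inhibitory concentration index (FICI): synergy at FICI ≤ 0.5, indifference at 0.5 < FICI ≤ 4, antagonism at FICI > 4.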

[12] = molecular target: T1, CYP2C9; test: Inhibition of CYP2C9 in human liver microsomes assessed as tolbutamide conversion to 4-hydroxy tolbutamide at 0.25 uM preincubated for 10 mins followed by NADPH addition measured after 15 mins by LC-MS/MS analysis relative to control; assay type: ADME; settings: probe tolbutamide
[13] = test system: Candida albicans; test: Antifungal activity against fluconazole-sensitive Candida albicans SC5314 assessed as cell membrane damage at 8 ug/ml after 8 hrs by TEM analysis; assay type: functional, organism-based
Outline: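 Transmission electron microscopy of C. albicans SC5314 cells exposed to 8 μg/mL drug for 8 h; untreated cells as reference; cell wall, membrane, cytoplasm and vacuole morphology inspected.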

[14] = molecular target: T2, CYP2C19; test: Inhibition of CYP2C19 in human liver microsomes assessed as S-mephenytoin conversion to 4'-hydroxy mephenytoin at 25 uM preincubated for 10 mins followed by NADPH addition measured after 15 mins by LC-MS/MS analysis relative to control; assay type: ADME; settings: probe S-mephenytoin
[15] = test system: Candida albicans; test: Fungicidal activity against fluconazole-resistant Candida albicans 103 assessed as growth inhibition at 4 to 32 ug/ml after 12 to 48 hrs; assay type: functional, organism-based
Outline: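 Time-kill: C. albicans (SC5314 or 103) inoculated at 10^5 CFU/mL, untreated or with drug (2–32 μg/mL; fluconazole 32 μg/mL reference); CFU/mL counted after 0, 12, 24 and 48 h.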

[16] = test system: Candida albicans; test: Antifungal activity against fluconazole-resistant Candida albicans 805 after 24 hrs by serial dilution method in presence of fluconazole; assay type: functional; outline: as §3
[17] = molecular target: T3, CYP3A4 (Homo sapiens, UniProt P08684); test: Inhibition of CYP3A4 in human liver microsomes assessed as midazolam conversion to 1'-hydroxy midazolam at 25 uM preincubated for 10 mins followed by NADPH addition measured after 15 mins by LC-MS/MS analysis relative to control; assay type: ADME; settings: probe midazolam
[18] = molecular target: Cytochrome P450 3A4 (Homo sapiens, UniProt P08684); test: Inhibition of CYP3A4 in human liver microsomes assessed as midazolam conversion to 1'-hydroxy midazolam preincubated for 10 mins followed by NADPH addition measured after 15 mins by LC-MS/MS analysis; assay type: ADME
[19] = test system: Candida albicans; test: Antifungal activity against fluconazole-sensitive Candida albicans SC5314 assessed as thinning of outer sphere of cell wall at 8 ug/ml after 8 hrs by TEM analysis; assay type: functional, organism-based; outline: as §2
[20] = test system: Candida albicans; test: Fungicidal activity against fluconazole-sensitive Candida albicans SC5314 after 12 to 48 hrs; assay type: functional, organism-based
Outline: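 Time-kill assay starting from 10^5 CFU/mL C. albicans SC5314. Test concentrations ranged from 2–32 μg/mL. Untreated and fluconazole 32 μg/mL controls were included. Viable counts (CFU/mL) were taken at 0, 12, 24 and 48 h of incubation.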

[21] = test system: Candida albicans; test: Antifungal activity against fluconazole-sensitive Candida albicans SC5314 assessed as necrosis at 8 ug/ml after 8 hrs by TEM analysis; assay type: functional, organism-based; outline: as §2
[22] = molecular target: T2, CYP2C19; test: Inhibition of CYP2C19 in human liver microsomes assessed as S-mephenytoin conversion to 4'-hydroxy mephenytoin at 2.5 uM preincubated for 10 mins followed by NADPH addition measured after 15 mins by LC-MS/MS analysis relative to control; assay type: ADME; settings: probe S-mephenytoin
[23] = test system: Candida albicans; test: Antifungal activity against fluconazole-sensitive Candida albicans SC5314 assessed as change in obtusifoliol composition at 8 ug/ml after 24 hrs by GC-MS analysis relative to control; assay type: functional; outline: as §1
[24] = molecular target: T3, CYP3A4; test: Inhibition of CYP3A4 in human liver microsomes assessed as testosterone conversion to 6-hydroxy testosterone at 2.5 uM preincubated for 10 mins followed by NADPH addition measured after 15 mins by LC-MS/MS analysis relative to control; assay type: ADME; settings: probe testosterone
[25] = test system: Candida albicans; test: Antifungal activity against fluconazole-resistant Candida albicans 805 after 24 hrs by serial dilution method; assay type: functional; settings: Candida albicans, 805, 24 h
[26] = molecular target: T3, CYP3A4; test: Inhibition of CYP3A4 in human liver microsomes assessed as testosterone conversion to 6-hydroxy testosterone at 25 uM preincubated for 10 mins followed by NADPH addition measured after 15 mins by LC-MS/MS analysis relative to control; assay type: ADME; settings: probe testosterone

T3 sequence (P08684 whole entry): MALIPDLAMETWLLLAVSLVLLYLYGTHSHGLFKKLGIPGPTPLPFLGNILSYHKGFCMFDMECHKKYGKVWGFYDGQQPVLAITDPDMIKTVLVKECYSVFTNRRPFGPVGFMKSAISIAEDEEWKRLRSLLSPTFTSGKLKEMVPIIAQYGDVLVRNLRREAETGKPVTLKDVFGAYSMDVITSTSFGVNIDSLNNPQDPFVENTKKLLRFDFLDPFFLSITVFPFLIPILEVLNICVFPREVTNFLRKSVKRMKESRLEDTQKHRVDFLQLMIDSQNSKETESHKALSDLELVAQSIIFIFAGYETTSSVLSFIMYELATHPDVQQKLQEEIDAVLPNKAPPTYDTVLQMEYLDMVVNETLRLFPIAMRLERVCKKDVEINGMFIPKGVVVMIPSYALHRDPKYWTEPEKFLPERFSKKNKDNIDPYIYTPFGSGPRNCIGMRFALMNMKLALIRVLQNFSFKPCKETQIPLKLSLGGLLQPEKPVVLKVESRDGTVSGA
T1 sequence (P11712 whole entry): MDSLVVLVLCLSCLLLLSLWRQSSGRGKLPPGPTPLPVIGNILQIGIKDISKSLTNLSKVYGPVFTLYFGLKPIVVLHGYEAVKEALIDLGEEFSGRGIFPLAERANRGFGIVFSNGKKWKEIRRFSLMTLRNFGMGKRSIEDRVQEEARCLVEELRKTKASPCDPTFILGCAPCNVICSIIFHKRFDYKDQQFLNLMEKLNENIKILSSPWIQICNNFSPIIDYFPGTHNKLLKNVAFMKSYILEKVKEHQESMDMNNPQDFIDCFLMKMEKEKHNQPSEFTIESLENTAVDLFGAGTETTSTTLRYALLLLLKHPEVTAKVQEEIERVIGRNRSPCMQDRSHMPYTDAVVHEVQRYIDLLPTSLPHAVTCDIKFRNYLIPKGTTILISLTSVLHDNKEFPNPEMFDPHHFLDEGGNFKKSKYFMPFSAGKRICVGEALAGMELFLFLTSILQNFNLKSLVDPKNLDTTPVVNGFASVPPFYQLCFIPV
T2 sequence (P33261 whole entry): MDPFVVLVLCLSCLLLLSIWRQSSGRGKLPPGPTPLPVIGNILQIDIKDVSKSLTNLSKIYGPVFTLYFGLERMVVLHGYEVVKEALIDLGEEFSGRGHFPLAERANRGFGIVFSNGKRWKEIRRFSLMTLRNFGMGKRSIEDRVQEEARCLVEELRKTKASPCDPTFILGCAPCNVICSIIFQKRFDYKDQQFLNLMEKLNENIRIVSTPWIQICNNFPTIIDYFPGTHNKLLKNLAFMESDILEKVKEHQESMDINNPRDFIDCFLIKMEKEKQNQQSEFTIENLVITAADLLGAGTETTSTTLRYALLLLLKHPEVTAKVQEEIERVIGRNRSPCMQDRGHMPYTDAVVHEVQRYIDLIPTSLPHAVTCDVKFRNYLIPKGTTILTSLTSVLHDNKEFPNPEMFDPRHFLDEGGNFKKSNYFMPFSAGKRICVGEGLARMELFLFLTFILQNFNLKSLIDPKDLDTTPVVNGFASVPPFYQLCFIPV
Sequence of Cytochrome P450 3A4 (P08684 whole entry): as the sequence (P08684 whole entry) above
Sequence of Cytochrome P450 2C19 (P33261 whole entry): as the sequence (P33261 whole entry) above

Fc1ccc2c(c1)c1c(n2CCCOc2ccc(Cl)cc2)CCNC1
inhibition at 0.25 h, 2.5 µM [1]: 8% | IC50 [2]: > 25 µM | inhibition at 0.25 h, 25 µM [3]: 36% | inhibition at 0.25 h, 0.25 µM [4]: 4% | Activity [5]: 12.4% | inhibition [6]: Dose-dependent effect | MIC80 [7]: 4 µg/mL (≈ 11.1 µM) | Activity [8]: Active | MIC80 [9]: 4 µg/mL (≈ 11.1 µM) | MIC80 [10]: 4 µg/mL (≈ 11.1 µM) | fractional inhibitory concentration index (FICI) [11]: 0.252 | inhibition at 0.25 h, 0.25 µM [12]: -2% | Activity [13]: inactive | inhibition at 0.25 h, 25 µM [14]: 33% | growth inhibition (GI) [15]: Active | fractional inhibitory concentration index (FICI) [16]: 0.252 | inhibition at 0.25 h, 25 µM [17]: 50% | IC50 [18]: 50 µM | Activity [19]: Active | Activity [20]: Dose-dependent effect | Activity [21]: Active | inhibition at 0.25 h, 2.5 µM [22]: 5% | Activity [23]: 3.7% | inhibition at 0.25 h, 2.5 µM [24]: -10% | MIC80 [25]: 4 µg/mL (≈ 11.1 µM) | inhibition at 0.25 h, 25 µM [26]: -35%
